Our source for the Activity and Flu intensity values is ChEMBL document CHEMBL4732048, “Amphiphilic desmuramyl peptides for the rational design of new vaccine adjuvants: Synthesis, in vitro modulation of inflammatory response and molecular docking studies” (2021).

The source made the active and inactive calls. The calls are words filed in the database; no cut-off is given here.

Experiment [1] concerns THP-1. As to the kind of experiment: Immunostimulatory activity in human THP-1 macrophage assessed as increase in TNF-alpha production at 15 uM incubated for 24 hrs by ELISA. Type of experiment: functional. In outline:
(§1)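 THP-1 monocytes (0.5×10^6) differentiated 48 h with PMA 20 ng/mL, PBS-washed, held 3 h in serum-free medium, then stimulated 24 h with peptide at 1, 15 or 30 µM. TNF-α in culture supernatants (stored −80 °C) measured by ELISA at 450 nm with 540 nm correction against a 2nd-order polynomial standard curve; mean of two experiments ± SEM; one-way ANOVA.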
(In general: An ELISA detects its analyte on a solid surface through an enzyme-linked reagent.)

The subject of experiment [2] is THP-1. Kind of experiment: Immunostimulatory activity in human THP-1 cells assessed as increase in ICAM-1 expression level at 20 uM incubated for 21 hrs by flow cytometry analysis. Format: functional, cell-based. In outline: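 THP-1 monocytes in RPMI-1640 with 10% heat-inactivated FBS and 1% antibiotic/antimycotic, 5% CO2, 37 °C. 0.5×10^6 cells/well pre-cultured 24 h, then exposed to 20 µM peptide for 21 h. Cells centrifuged, PBS-washed, resuspended in PBS/0.1% BSA, stained with PE anti-CD54 antibody; flow cytometry read-out of ICAM-1.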
On the technique in general: In flow cytometry, cells or beads pass a laser one at a time.

Experiment [3] has as its system THP-1. As to the kind of experiment: Immunostimulatory activity in human THP-1 macrophage assessed as increase in LPS-induced ICAM-1 expression by measuring mean fluorescence intensity at 20 uM preincubated for 1 hr followed by LPS stimulation for 20 hrs by flow cytometry analysis (reference value: 602.95). Format: functional. The conditions noted are these: time 21 hrs.

Experiment [4] deals with THP-1. As to the kind of experiment: Immunostimulatory activity in human THP-1 macrophage assessed as increase in TNF-alpha production at 30 uM incubated for 24 hrs by ELISA. Type of experiment: functional, cell-based. The method in brief:
as §1

Experiment [5] concerns THP-1. As to the kind of experiment: Immunostimulatory activity in human THP-1 cells assessed as increase in LPS-induced ICAM-1 expression at 20 uM preincubated for 1 hr followed by LPS stimulation for 20 hrs by flow cytometry analysis. Type of experiment: functional, cell-based. The conditions noted are these: time 21.0 hrs. In outline: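 Undifferentiated THP-1 monocytes (0.5×10^6/well, pre-cultured 24 h) pretreated 1 h with peptide (range 0.1–32 µM), then LPS 0.1 µg/mL added for 20 h. Cells pelleted, PBS-washed, resuspended in PBS with 0.1% BSA; ICAM-1 measured by flow cytometry.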

On to `CCCCOC(=O)[C@@H](CCC(N)=O)NC(=O)[C@H](C)NC(=O)[C@@H](C)O[C@H]1[C@H](O)[C@@H](CO)O[C@H](O)[C@@H]1NC(C)=O`, for which the Activity in experiment [1] amounted to 2694 pg/mL. Also, the outcome in experiment [2] was inactive. Moreover, the Flu intensity in experiment [3] is 1436.05.
Regarding `CCCCCCNC(=O)CC[C@@H](NC(=O)[C@H](C)NC(=O)COc1cccc(N(CCO)C(C)=O)c1)C(N)=O`, the outcome in experiment [4] and in experiment [2] was inactive. For the same compound, in experiment [1], the Activity came out at 3342 pg/mL. The outcome in experiment [5] was Active.
With `CCCCCCNC(=O)CC[C@@H](NC(=O)[C@H](C)NC(=O)COc1cccc(N(CCCO)CCCO)c1)C(N)=O`, the outcome in experiment [4] and in experiment [2] was inactive. Besides, the Activity in experiment [1] turned out to be 3306 pg/mL. In addition, the result in experiment [5] was Active.
`CCCCCCNC(=O)CC[C@@H](NC(=O)[C@H](C)NC(=O)COc1cccc(N(CCO)CCO)c1)C(N)=O`: the outcome in experiment [4] and in experiment [2] was inactive. The Activity in experiment [1] amounted to 3111 pg/mL. The outcome in experiment [5] was Active.
Turning to `CCCCCCNC(=O)CC[C@@H](NC(=O)[C@H](C)NC(=O)COc1cccc(NCCO)c1)C(N)=O`, the outcome in experiment [4] and in experiment [2] was inactive. For the same compound, the Activity in experiment [1] stood at 3226 pg/mL. Moreover, in experiment [5], the outcome was Active.
`CCCCCCNC(=O)CC[C@@H](NC(=O)[C@H](C)NC(=O)COc1cccc(N(CCCO)C(=O)CCC)c1)C(N)=O`: the result in experiment [4] and in experiment [2] was inactive. Also, the Activity in experiment [1] came to 3105 pg/mL. Moreover, the Flu intensity in experiment [3] is given as 905.38. In addition, the outcome in experiment [5] was Active.
`CCCCCCNC(=O)CC[C@@H](NC(=O)[C@H](C)NC(=O)COc1cccc(NCCCO)c1)C(N)=O`: the result in experiment [4] and in experiment [2] was inactive. Further, the Activity in experiment [1] was 3622 pg/mL. Moreover, the outcome in experiment [5] was Active.
Turning to `CCCCCCNC(=O)CC[C@@H](NC(=O)[C@H](C)NC(=O)COc1cccc(N(CCO)C(=O)CCC)c1)C(N)=O`, the outcome in experiment [4] and in experiment [2] was inactive. Moreover, the Activity in experiment [1] came out at 2806 pg/mL. In addition, the outcome in experiment [5] was Active.
With `CCCCCCNC(=O)CC[C@@H](NC(=O)[C@H](C)NC(=O)COc1cccc(N(CCCO)C(C)=O)c1)C(N)=O`, the result in experiment [4] and in experiment [2] was inactive. Also, in experiment [1], the Activity amounted to 2902 pg/mL. Also, the outcome in experiment [5] was Active.
